Results: ChEMBL document CHEMBL1156851, “Practical and efficient synthesis of pyrano[3,2-c]pyridone, pyrano[4,3-b]pyran and their hybrids with nucleoside as potential antiviral and antileishmanial agents” (Bioorg Med Chem Lett, 2010)

How the values were obtained:
[1] = Cytotoxicity against HEL cells assessed as reduction of cell growth; format: cell-based; details: human
[2] = system: Human alphaherpesvirus 3; experiment: Antiviral activity against thymidine kinase expressing Varicella Zoster Virus OKA infected in HEL cells assessed as reduction of viral plaque formation; format: functional, organism-based; details: Human alphaherpesvirus 3, OKA
[3] = Cytotoxicity against HEL cells assessed as microscopically detectable alteration of cell morphology; format: cell-based; details: human
Summary of the method: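 Cells are examined under the microscope after exposure. MCC is the minimum concentration that causes a microscopically detectable change in cell morphology.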

[4] = system: Human betaherpesvirus 5; experiment: Antiviral activity against Cytomegalovirus Davis infected in HEL cells assessed as reduction of viral plaque formation; format: functional, organism-based; details: Human betaherpesvirus 5, Davis
[5] = system: Leishmania donovani; experiment: Antileishmanial activity against Leishmania donovani promastigotes; format: functional, organism-based
[6] = system: Human betaherpesvirus 5; experiment: Antiviral activity against Cytomegalovirus AD169 infected in HEL cells assessed as reduction of viral plaque formation; format: functional, organism-based; details: Human betaherpesvirus 5, AD169, HEL
[7] = system: Human alphaherpesvirus 3; experiment: Antiviral activity against thymidine kinase deficient Varicella zoster virus 07/1 infected in HEL cells assessed as reduction of viral plaque formation; format: functional, organism-based; details: Human alphaherpesvirus 3, 07/1, HEL

| SMILES | CC50 [1] [µM] | EC50 [2] [µM] | MCC [3] [µM] | EC50 [4] [µM] | IC50 [5] [µM] | EC50 [6] [µM] | EC50 [7] [µM] |
| --- | --- | --- | --- | --- | --- | --- | --- |
| Nc1nc2c(ncn2COCCO)c(=O)[nH]1 [ACYCLOVIR] | 1780 | 0.84 | > 1780 |  |  |  |  |
| Cc1cc2c(c(=O)n1C)C(c1cn([C@H]3C[C@H](O)[C@@H](CO)O3)c(=O)[nH]c1=O)C(C#N)=C(N)O2 (stereo not given in full) | > 100 | 74.6 | > 100 | > 100 | > 200 | > 100 | > 100 |
| CC(=O)OC[C@H]1O[C@@H](n2cc(C(c3c(O)cc(C)n(C)c3=O)c3c(O)cc(C)n(C)c3=O)c(=O)[nH]c2=O)C[C@@H]1OC(C)=O | 20 | 47.8 | > 100 | > 100 | > 200 | > 100 | > 100 |
| Cc1cc(O)c(C(c2cn([C@H]3C[C@H](O)[C@@H](CO)O3)c(=O)[nH]c2=O)c2c(O)cc(C)[nH]c2=O)c(=O)[nH]1 | 2.1 | 0.32 | > 100 | > 100 | 43.5 | 44.7 | 1.66 |
| Cc1cc(O)c(C(c2cn([C@H]3C[C@H](O)[C@@H](CO)O3)c(=O)[nH]c2=O)c2c(O)cc(C)n(C)c2=O)c(=O)n1C | 7.7 | 2.2 | > 100 | > 100 | > 200 | 54.7 | 16.7 |
| Cc1cc2c(c(=O)[nH]1)C(c1cn([C@H]3C[C@H](O)[C@@H](CO)O3)c(=O)[nH]c1=O)C(C#N)=C(N)O2 (stereo not given in full) | > 100 | 55.7 | > 100 | > 100 | 10.6 | > 100 | > 100 |
| CC(=O)OC[C@H]1O[C@@H](n2cc(C3C(C#N)=C(N)Oc4cc(C)oc(=O)c43)c(=O)[nH]c2=O)C[C@@H]1OC(C)=O (stereo not given in full) | 8.9 | 48.1 | > 100 | > 100 | > 200 | > 100 | > 100 |
| Cc1cc(O)c(C(c2cn([C@H]3C[C@H](O)[C@@H](CO)O3)c(=O)[nH]c2=O)c2c(O)cc(C)oc2=O)c(=O)o1 | 1.8 | 0.6 | > 100 | 20 | > 200 | 20 | 2.62 |
| CC(=O)OC[C@H]1O[C@@H](n2cc(C(c3c(O)cc(C)oc3=O)c3c(O)cc(C)oc3=O)c(=O)[nH]c2=O)C[C@@H]1OC(C)=O | 3.8 | 40.2 | > 100 | > 100 | > 200 | > 100 | 48.6 |
| CCn1c(C)cc2c(c1=O)C(c1cn([C@H]3C[C@H](O)[C@@H](CO)O3)c(=O)[nH]c1=O)C(C#N)=C(N)O2 (stereo not given in full) | > 100 | 71.2 | > 100 | > 100 | > 200 | > 100 | > 100 |
| CCn1c(C)cc2c(c1=O)C(c1cn([C@H]3C[C@H](OC(C)=O)[C@@H](COC(C)=O)O3)c(=O)[nH]c1=O)C(C#N)=C(N)O2 (stereo not given in full) | > 100 | > 100 | > 100 | > 100 | > 200 | > 100 | > 100 |
| N=C(N)c1ccc(OCCCCCOc2ccc(C(=N)N)cc2)cc1 [PENTAMIDINE] |  |  |  |  | 6.5 |  |  |
| CC(=O)OC[C@H]1O[C@@H](n2cc(C(c3c(O)cc(C)[nH]c3=O)c3c(O)cc(C)[nH]c3=O)c(=O)[nH]c2=O)C[C@@H]1OC(C)=O | 36.9 | > 100 | > 100 | > 100 | > 200 | > 100 | > 100 |
| Nc1ccn(C[C@@H](CO)OCP(=O)(O)O)c(=O)n1 [CIDOFOVIR] | 175 |  | > 1270 | 0.9 |  |  |  |
| CC(=O)OC[C@H]1O[C@@H](n2cc(C3C(C#N)=C(N)Oc4cc(C)[nH]c(=O)c43)c(=O)[nH]c2=O)C[C@@H]1OC(C)=O (stereo not given in full) | > 100 | 100 | > 100 | > 100 | 140 | > 100 | > 100 |
| CC(=O)OC[C@H]1O[C@@H](n2cc(C3C(C#N)=C(N)Oc4cc(C)n(C)c(=O)c43)c(=O)[nH]c2=O)C[C@@H]1OC(C)=O (stereo not given in full) | > 100 | > 100 | > 100 | > 100 | > 200 | > 100 | > 100 |
| Cc1cc2c(c(=O)o1)C(c1cn([C@H]3C[C@H](O)[C@@H](CO)O3)c(=O)[nH]c1=O)C(C#N)=C(N)O2 (stereo not given in full) | 3.3 | 1.8 | > 100 | 54.7 | > 200 | 54.7 | 5.3 |
